Measurements taken from ChEMBL document CHEMBL4190262, “Tuning of β-glucosidase and α-galactosidase inhibition by generation and in situ screening of a library of pyrrolidine-triazole hybrid molecules” (Eur J Med Chem, 2017).
Activity calls are given as the source filed them. No cut-off for these calls is given here.

What was measured:
[1] = target: T1, Lysosomal acid glucosylceramidase (Homo sapiens, UniProt P04062); assay: Inhibition of human lysosomal beta-glucocerebrosidase using 4-methylumbelliferyl-beta-D-glucopyranoside as substrate preincubated for 45 mins followed by substrate addition measured after 30 mins by fluorescence spectroscopic method
T1 sequence (P04062 whole entry): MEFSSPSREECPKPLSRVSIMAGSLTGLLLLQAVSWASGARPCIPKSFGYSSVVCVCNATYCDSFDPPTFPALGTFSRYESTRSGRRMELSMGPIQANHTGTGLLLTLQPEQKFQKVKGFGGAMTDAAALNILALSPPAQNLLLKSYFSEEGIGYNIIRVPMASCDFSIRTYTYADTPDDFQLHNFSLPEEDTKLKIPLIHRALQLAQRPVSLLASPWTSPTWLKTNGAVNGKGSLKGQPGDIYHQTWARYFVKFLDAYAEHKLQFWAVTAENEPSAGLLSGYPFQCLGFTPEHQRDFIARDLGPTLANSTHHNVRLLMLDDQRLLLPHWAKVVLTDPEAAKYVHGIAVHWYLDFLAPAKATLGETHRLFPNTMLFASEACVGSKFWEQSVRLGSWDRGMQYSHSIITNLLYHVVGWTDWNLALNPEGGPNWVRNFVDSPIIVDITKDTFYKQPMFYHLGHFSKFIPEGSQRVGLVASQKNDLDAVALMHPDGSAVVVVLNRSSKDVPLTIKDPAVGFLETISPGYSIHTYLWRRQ
Outline: (§1)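 Enzyme in 100 mM McIlvaine buffer pH 5.2 with 0.25% sodium taurocholate and 0.1% Triton X-100, with inhibitor. Preincubated at 0 °C for 45 min, then started with 3 mM 4-methylumbelliferyl glycoside substrate solution and incubated 30 min at 37 °C. Stopped with 400 mM glycine-NaOH pH 10.6. 4-Methylumbelliferone fluorescence read at ex 362/em 450 nm.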

[2] = target: T2, Alpha-galactosidase A (Homo sapiens) (UniProt P06280); assay: Inhibition of human lysosomal alpha-galactosidase A at 1 mM using 4-methylumbelliferyl-alpha-D-galactopyranoside as substrate preincubated for 45 mins followed by substrate addition measured after 30 mins by fluorescence spectroscopic method relative to control; outline: as §1
T2 sequence (whole entry): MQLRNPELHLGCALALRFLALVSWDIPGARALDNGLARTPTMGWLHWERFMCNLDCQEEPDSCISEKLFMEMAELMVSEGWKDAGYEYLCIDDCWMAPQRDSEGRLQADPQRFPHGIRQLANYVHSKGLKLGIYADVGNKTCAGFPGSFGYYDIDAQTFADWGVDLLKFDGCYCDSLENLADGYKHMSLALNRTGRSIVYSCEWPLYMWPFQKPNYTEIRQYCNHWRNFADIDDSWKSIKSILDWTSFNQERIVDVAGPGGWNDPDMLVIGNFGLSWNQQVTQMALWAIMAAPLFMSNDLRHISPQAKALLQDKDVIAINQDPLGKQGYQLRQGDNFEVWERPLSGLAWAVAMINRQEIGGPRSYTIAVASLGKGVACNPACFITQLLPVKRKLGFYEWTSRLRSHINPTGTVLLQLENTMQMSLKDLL

Beta-galactosidase = target: T3, Beta-galactosidase (Bos taurus, UniProt Q58D55); assay: Inhibition of bovine liver beta-galactosidase using p-nitrophenyl glycopyranoside preincubated for 5 mins followed by substrate addition measured after 20 mins by visible absorption spectroscopic method
T3 sequence (Q58D55 whole entry): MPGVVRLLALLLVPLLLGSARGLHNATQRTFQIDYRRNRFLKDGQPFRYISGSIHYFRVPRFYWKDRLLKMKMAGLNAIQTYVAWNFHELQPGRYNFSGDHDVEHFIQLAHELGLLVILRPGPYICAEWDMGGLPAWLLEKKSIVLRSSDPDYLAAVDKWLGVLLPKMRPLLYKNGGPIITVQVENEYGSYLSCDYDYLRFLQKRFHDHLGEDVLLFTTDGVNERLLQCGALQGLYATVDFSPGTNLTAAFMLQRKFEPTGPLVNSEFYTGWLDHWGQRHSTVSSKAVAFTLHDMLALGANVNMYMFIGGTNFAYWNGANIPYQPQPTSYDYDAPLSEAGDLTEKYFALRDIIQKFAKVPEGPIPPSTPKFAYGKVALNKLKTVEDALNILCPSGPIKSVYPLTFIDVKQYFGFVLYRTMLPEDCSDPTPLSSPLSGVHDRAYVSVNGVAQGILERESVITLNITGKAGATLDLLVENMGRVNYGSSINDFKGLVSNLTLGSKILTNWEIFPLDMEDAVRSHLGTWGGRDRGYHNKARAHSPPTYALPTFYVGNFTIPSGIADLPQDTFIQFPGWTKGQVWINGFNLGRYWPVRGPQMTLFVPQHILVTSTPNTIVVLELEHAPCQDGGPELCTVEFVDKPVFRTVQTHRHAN
Outline: (§2)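 IC50 determined only for compounds giving ≥80% inhibition at 1 mM, read from plots of % inhibition versus inhibitor concentration. p-Nitrophenyl glycopyranoside substrate (10 mM solution) at the enzyme's optimal pH, with 0.01–0.5 units/mL enzyme. 5 min rt preincubation with enzyme, then 20 min at 37 °C. Borate stop (pH 9.8), absorbance at 405 nm. Duplicates averaged.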

Prunus dulcis = assay: Inhibition of almond beta-glucosidase at 1 mM using p-nitrophenyl glycopyranoside preincubated for 5 mins followed by substrate addition measured after 20 mins by visible absorption spectroscopic method relative to control
Outline: (§3)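 Test compound at 1 mM in well. Mix: 0.01–0.5 units/mL enzyme plus 10 mM p-nitrophenyl glycopyranoside (aqueous solution), buffered to the enzyme's optimal pH. Enzyme and inhibitor preincubated 5 min at rt. Substrate then added and incubated 20 min at 37 °C. Stopped with sodium borate (pH 9.8). p-Nitrophenolate read at 405 nm. Duplicates averaged.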

[3] = Selectivity ratio of IC50 for human lysosomal alpha-galactosidase A to IC50 for coffee beans alpha-galactosidase
Bos taurus [4] = species: Bos taurus; assay: Inhibition of bovine liver beta-glucosidase at 1 mM using p-nitrophenyl glycopyranoside preincubated for 5 mins followed by substrate addition measured after 20 mins by visible absorption spectroscopic method relative to control; outline: as §3
Alpha-galactosidase = Alpha-galactosidase (Coffea arabica, UniProt Q42656); assay: Inhibition of coffee beans alpha-galactosidase using p-nitrophenyl glycopyranoside preincubated for 5 mins followed by substrate addition measured after 20 mins by visible absorption spectroscopic method; outline: as §2
Sequence of Alpha-galactosidase (Q42656 whole entry): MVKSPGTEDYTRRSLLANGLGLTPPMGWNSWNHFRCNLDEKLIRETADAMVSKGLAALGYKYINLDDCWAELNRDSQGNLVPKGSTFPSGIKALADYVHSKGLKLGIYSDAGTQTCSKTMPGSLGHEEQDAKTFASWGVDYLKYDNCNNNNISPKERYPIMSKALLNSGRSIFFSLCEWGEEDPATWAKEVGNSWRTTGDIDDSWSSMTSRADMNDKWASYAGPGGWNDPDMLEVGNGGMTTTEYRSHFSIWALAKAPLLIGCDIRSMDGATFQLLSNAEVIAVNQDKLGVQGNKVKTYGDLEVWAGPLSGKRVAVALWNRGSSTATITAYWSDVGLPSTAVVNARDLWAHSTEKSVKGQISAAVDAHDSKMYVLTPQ

[5] = target: Alpha-galactosidase (Coffea arabica) (UniProt Q42656); assay: Inhibition of coffee beans alpha-galactosidase at 50 uM using p-nitrophenyl glycopyranoside preincubated for 5 mins followed by substrate addition measured after 20 mins by visible absorption spectroscopic method relative to control
Sequence of Alpha-galactosidase (Coffea arabica) (Q42656 16-378 limits assumed): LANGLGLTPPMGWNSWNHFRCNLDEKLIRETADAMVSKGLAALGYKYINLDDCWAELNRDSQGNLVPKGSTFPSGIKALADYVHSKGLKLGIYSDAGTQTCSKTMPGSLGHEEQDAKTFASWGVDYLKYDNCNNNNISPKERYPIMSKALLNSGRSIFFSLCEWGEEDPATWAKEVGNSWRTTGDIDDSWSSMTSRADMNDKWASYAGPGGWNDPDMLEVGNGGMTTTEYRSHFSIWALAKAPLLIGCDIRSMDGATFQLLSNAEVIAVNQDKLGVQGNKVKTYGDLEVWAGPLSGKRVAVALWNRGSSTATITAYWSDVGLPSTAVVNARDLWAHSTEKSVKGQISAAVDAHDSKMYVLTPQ
Outline: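 Crude triazoles from in situ CuAAC (ascorbate/CuSO4, 24 h rt, water-diluted) were screened at 50 μM per well, assuming full conversion. Enzyme was coffee bean α-galactosidase at pH 6, 37 °C, with p-nitrophenyl glycoside substrate and 405 nm read-out. Blanks of CuSO4, ascorbate and each alkyne were run.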

Saccharomyces cerevisiae = assay: Inhibition of yeast alpha glucosidase at 1 mM using p-nitrophenyl glycopyranoside preincubated for 5 mins followed by substrate addition measured after 20 mins by visible absorption spectroscopic method relative to control; outline: as §3
[6] = target: Beta-galactosidase (Escherichia coli) (UniProt Q8VNN2); assay: Inhibition of Escherichia coli beta-galactosidase at 1 mM using p-nitrophenyl glycopyranoside preincubated for 5 mins followed by substrate addition measured after 20 mins by visible absorption spectroscopic method relative to control; outline: as §3
Sequence of Beta-galactosidase (Escherichia coli) (Q8VNN2 whole entry, looked up): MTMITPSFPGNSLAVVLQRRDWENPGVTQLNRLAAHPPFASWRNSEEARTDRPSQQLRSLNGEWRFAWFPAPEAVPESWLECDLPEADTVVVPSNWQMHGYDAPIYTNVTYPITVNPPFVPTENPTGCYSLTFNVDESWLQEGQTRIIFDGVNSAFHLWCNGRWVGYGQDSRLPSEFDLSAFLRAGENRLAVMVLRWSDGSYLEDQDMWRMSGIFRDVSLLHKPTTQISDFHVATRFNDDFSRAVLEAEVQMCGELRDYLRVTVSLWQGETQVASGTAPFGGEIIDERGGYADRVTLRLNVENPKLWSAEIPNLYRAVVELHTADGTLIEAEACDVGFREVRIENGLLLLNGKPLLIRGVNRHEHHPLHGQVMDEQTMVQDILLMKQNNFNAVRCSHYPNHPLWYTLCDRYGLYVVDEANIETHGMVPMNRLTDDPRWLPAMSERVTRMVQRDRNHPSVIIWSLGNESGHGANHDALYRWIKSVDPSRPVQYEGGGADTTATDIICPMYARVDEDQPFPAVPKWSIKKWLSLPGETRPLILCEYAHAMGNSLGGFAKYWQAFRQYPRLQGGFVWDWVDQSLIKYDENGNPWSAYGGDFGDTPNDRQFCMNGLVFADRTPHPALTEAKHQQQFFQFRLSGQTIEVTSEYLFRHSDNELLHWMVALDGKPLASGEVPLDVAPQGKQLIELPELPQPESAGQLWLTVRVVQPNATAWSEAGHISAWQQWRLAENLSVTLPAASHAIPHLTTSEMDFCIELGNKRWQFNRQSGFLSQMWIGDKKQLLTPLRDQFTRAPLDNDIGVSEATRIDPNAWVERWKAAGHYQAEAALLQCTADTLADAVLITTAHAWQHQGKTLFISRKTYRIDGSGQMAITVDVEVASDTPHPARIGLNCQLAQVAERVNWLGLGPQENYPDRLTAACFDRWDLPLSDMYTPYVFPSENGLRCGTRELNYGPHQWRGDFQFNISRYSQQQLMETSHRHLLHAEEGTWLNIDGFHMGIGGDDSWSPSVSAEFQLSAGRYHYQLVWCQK

[7] = target: T4, Beta-galactosidase (Aspergillus oryzae) (UniProt B7VU80); assay: Inhibition of Aspergillus oryzae beta-galactosidase at 1 mM using p-nitrophenyl glycopyranoside preincubated for 5 mins followed by substrate addition measured after 20 mins by visible absorption spectroscopic method relative to control; outline: as §3
T4 sequence (whole entry): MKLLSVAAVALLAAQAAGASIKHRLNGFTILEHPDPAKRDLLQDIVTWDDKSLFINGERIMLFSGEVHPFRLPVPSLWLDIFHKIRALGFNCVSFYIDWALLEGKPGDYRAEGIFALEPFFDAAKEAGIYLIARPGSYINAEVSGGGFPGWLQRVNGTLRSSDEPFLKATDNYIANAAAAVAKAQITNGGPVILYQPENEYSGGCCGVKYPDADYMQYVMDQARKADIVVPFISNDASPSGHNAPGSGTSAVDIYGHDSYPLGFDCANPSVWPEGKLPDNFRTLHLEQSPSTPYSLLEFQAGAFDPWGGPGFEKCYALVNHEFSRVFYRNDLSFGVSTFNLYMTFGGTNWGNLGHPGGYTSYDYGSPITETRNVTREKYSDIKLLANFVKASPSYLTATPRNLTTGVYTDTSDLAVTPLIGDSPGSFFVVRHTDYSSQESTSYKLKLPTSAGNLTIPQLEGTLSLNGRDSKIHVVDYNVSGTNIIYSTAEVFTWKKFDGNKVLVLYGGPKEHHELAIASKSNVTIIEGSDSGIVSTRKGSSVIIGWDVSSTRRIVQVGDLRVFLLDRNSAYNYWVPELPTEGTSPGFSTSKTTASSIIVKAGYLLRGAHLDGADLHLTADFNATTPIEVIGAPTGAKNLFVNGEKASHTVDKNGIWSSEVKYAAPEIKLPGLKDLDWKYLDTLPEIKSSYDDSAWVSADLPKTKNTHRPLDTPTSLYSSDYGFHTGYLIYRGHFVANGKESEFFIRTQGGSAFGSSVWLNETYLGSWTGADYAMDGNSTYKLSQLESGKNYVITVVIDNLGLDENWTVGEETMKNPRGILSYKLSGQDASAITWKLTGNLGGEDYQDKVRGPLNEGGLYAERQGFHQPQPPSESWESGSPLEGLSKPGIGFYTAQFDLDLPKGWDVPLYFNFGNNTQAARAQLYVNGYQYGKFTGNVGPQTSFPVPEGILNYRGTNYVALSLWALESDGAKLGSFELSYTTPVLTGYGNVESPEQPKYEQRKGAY

[8] = target: Alpha-galactosidase (Coffea arabica) (UniProt Q42656); assay: Inhibition of coffee beans alpha-galactosidase at 1 mM using p-nitrophenyl glycopyranoside preincubated for 5 mins followed by substrate addition measured after 20 mins by visible absorption spectroscopic method relative to control; outline: as §3
[9] = target: T5, Alpha-mannosidase (Canavalia ensiformis) (UniProt C0HJB3); assay: Inhibition of jack bean alpha-mannosidase at 1 mM using p-nitrophenyl glycopyranoside preincubated for 5 mins followed by substrate addition measured after 20 mins by visible absorption spectroscopic method relative to control; outline: as §3
T5 sequence (whole entry): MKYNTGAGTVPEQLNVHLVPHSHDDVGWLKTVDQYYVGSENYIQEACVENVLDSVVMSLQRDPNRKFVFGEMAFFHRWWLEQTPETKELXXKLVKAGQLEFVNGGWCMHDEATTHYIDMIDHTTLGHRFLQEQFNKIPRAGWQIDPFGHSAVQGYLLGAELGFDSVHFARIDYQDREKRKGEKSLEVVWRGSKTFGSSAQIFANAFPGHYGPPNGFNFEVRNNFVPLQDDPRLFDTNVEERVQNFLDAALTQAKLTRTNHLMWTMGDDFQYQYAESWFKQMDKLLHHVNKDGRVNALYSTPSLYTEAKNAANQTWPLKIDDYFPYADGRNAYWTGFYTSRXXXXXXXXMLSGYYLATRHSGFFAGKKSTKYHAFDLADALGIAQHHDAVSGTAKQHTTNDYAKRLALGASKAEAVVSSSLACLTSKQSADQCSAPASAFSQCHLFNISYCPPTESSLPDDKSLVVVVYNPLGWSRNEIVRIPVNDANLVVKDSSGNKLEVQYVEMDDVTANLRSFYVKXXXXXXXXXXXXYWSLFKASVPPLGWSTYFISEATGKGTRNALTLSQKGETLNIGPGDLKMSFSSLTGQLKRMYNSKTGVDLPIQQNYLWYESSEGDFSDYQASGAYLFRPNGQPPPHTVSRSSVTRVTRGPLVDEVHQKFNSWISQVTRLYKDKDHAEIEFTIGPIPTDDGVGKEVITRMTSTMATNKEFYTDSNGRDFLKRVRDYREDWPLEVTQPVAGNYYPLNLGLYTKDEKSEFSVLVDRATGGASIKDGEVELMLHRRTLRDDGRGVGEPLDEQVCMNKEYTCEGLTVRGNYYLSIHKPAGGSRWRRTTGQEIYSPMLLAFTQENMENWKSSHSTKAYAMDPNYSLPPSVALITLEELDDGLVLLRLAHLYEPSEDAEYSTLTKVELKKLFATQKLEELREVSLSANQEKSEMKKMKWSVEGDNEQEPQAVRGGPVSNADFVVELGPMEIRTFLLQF

Bos taurus [10] = species: Bos taurus; assay: Inhibition of bovine kidney alpha-L-fucosidase at 1 mM using p-nitrophenyl glycopyranoside preincubated for 5 mins followed by substrate addition measured after 20 mins by visible absorption spectroscopic method relative to control; outline: as §3
Cornu aspersum = assay: Inhibition of snail beta-mannosidase at 1 mM using p-nitrophenyl glycopyranoside preincubated for 5 mins followed by substrate addition measured after 20 mins by visible absorption spectroscopic method relative to control; outline: as §3
Canavalia ensiformis = assay: Inhibition of jack bean beta-N-acetylglucosaminidase at 1 mM using p-nitrophenyl glycopyranoside preincubated for 5 mins followed by substrate addition measured after 20 mins by visible absorption spectroscopic method relative to control; outline: as §3
Aspergillus niger = assay: Inhibition of Aspergillus niger amyloglucosidase at 1 mM using p-nitrophenyl glycopyranoside preincubated for 5 mins followed by substrate addition measured after 20 mins by visible absorption spectroscopic method relative to control; outline: as §3
Oryza sativa = assay: Inhibition of rice alpha-glucosidase at 1 mM using p-nitrophenyl glycopyranoside preincubated for 5 mins followed by substrate addition measured after 20 mins by visible absorption spectroscopic method relative to control; outline: as §3
[11] = Inhibition of almond beta-glucosidase using p-nitrophenyl glycopyranoside preincubated for 5 mins followed by substrate addition measured after 20 mins by visible absorption spectroscopic method; design: species or system Prunus dulcis; outline: as §2

SMILES	IC50 [1] [µM]	inhibition [2] [%]	IC50 (Beta-galactosidase) [µM]	inhibition (Prunus dulcis) [%]	Ratio IC50 [3]	inhibition (Bos taurus [4]) [%]	IC50 (Alpha-galactosidase) [µM]	inhibition [5] [%]	inhibition (Saccharomyces cerevisiae)	inhibition [6]	inhibition [7] [%]	inhibition [8] [%]	inhibition [9]	inhibition (Bos taurus [10])	inhibition (Cornu aspersum)	inhibition (Canavalia ensiformis)	inhibition (Aspergillus niger)	inhibition (Oryza sativa)	IC50 [11] [µM]
COc1ccc2cc(-c3cn(C[C@H]4NC[C@@H](O)[C@H]4O)nn3)ccc2c1	19	< 50	42	< 50	10	< 50	17	64											
[N-]=[N+]=NC[C@H]1NC[C@@H](O)[C@H]1O				89			127	38	inactive	inactive	50	88	43%	inactive	inactive	inactive	inactive	inactive	
O[C@@H]1[C@H](O)CN[C@@H]1CCn1cc(-c2ccccc2)nn1				96			107		inactive	60%	78	89	inactive	49%	inactive	inactive	inactive	inactive	11
